Calls of active or inactive are those of the source. No cut-off for these calls is given here.
How the values were obtained:
SARS-CoV-2 [1] = test: Antiviral activity against SARS-CoV-2 infected in African green monkey Vero E6 cells assessed as inhibition of viral replication at 1 uM incubated for 24 hrs by IFA assay relative to control; format: functional; details: Severe acute respiratory syndrome coronavirus 2, Vero C1008
SARS-CoV-2 [2] = test: Antiviral activity against SARS-CoV-2 infected in African green monkey Vero E6 cells assessed as inhibition of viral replication incubated for 24 hrs by IFA assay; format: functional, organism-based; details: Severe acute respiratory syndrome coronavirus 2, Vero C1008, 24 h
[3] = Selectivity index, ratio of CC50 for cytotoxicity against African green monkey Vero E6 to EC50 for antiviral activity against SARS-CoV-2 infected in African green monkey Vero E6 cells; format: toxicity, cell-based, Vero C1008; details: read-out: Ratio CC50/EC50
Vero C1008 [4] = test: Cytotoxicity against African green monkey Vero E6 cells assessed as reduction in cell viability measured after 48 hrs by CCK-8 assay; format: toxicity, cell-based; details: chlorocebus sabaeus, vero c1008, 48 h
[5] = Observed MRT (0 to infinity) in ICR mouse at 2.5 mg/kg, iv measured upto 24 hrs by LC-MS/MS analysis; format: ADME, organism-based; details: ICR, in vivo
Procedure, shortened: (§1)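 Male-unspecified ICR (CD-1) mice, N = 3 per group, were fasted 12 h. Compound in DMSO/0.5% HMPC (5/95, v/v) was given orally at 30 mg/kg or intravenously at 2.5 mg/kg. Femoral-vein blood was drawn at 0.25, 0.5, 1, 2, 4, 8 and 24 h, and serum analyte levels were measured by LC-MS/MS.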

[6] = Observed AUC (0 to infinity) in ICR mouse at 2.5 mg/kg, iv measured upto 24 hrs by LC-MS/MS analysis; format: ADME, organism-based; design: dose 2.5 mg/kg, time < 24 hrs, route iv; details: ICR, in vivo; procedure, shortened: as §1
[7] = AUClast in ICR mouse at 2.5 mg/kg, iv measured upto 24 hrs by LC-MS/MS analysis; format: ADME, organism-based; design: dose 2.5 mg/kg, time < 24 hrs, route iv; details: ICR, in vivo; procedure, shortened: as §1
[8] = Cmax in ICR mouse at 2.5 mg/kg, iv measured upto 24 hrs by LC-MS/MS analysis; format: ADME, organism-based; design: dose 2.5 mg/kg, time < 24 hrs, route iv; details: in vivo; procedure, shortened: as §1
[9] = Half life in ICR mouse at 2.5 mg/kg, iv measured upto 24 hrs by LC-MS/MS analysis; format: ADME, organism-based; details: ICR, in vivo; procedure, shortened: as §1
[10] = AUClast in ICR mouse at 30 mg/kg, po measured upto 24 hrs by LC-MS/MS analysis; format: ADME, organism-based; design: dose 30 mg/kg, time < 24 hrs, route po; details: in vivo; procedure, shortened: as §1
[11] = Observed MRT (0 to infinity) in ICR mouse at 30 mg/kg, po measured upto 24 hrs by LC-MS/MS analysis; format: ADME, organism-based; details: in vivo; procedure, shortened: as §1
[12] = Cmax in ICR mouse at 30 mg/kg, po measured upto 24 hrs by LC-MS/MS analysis; format: ADME, organism-based; design: dose 30 mg/kg, time < 24 hrs, route po; details: in vivo; procedure, shortened: as §1
[13] = Half life in ICR mouse at 30 mg/kg, po measured upto 24 hrs by LC-MS/MS analysis; format: ADME, organism-based; details: in vivo; procedure, shortened: as §1
[14] = Observed AUC (0 to infinity) in ICR mouse at 30 mg/kg, po measured upto 24 hrs by LC-MS/MS analysis; format: ADME, organism-based; design: dose 30 mg/kg, time < 24 hrs, route po; details: in vivo; procedure, shortened: as §1
Vero C1008 [15] = test: Downregulation of BECN1 level in African green monkey Vero E6 cells at 10 uM measured after 16 hrs by Western blotting analysis; format: functional, cell-based; details: Chlorocebus sabaeus
Procedure, shortened: (§2)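 Vero-E6 cells in DMEM with 10% FBS were cultured overnight at 37 °C, 5% CO2, then treated with a concentration series for 16 h. Lysates were made in RIPA on ice and equalised for protein by BCA. Blots were probed for SKP2 or Beclin-1 plus β-actin and detected by ECL. The band-intensity ratio to β-actin was normalised to DMSO control.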

[16] = Aqueous solubility of compound at 0.5 mg/mL in presence of acetonitrile by HPLC analysis; format: physicochemical; details: buffer
Procedure, shortened: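 Compound was suspended in water, vortexed vigorously and filtered through a 0.22 μm membrane. The filtrate was diluted 2-fold with 80% acetonitrile and analysed by reversed-phase amide HPLC. Concentration was read against a standard curve prepared from a 0.5 mg/mL solution in 80% acetonitrile. Single determination.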

SARS-CoV-2 [17] = test: Antiviral activity against SARS-CoV-2 infected in African green monkey Vero E6 cells assessed as inhibition of viral replication at 2.5 uM incubated for 24 hrs by IFA assay relative to control; format: functional; details: Severe acute respiratory syndrome coronavirus 2, Vero C1008
Vero C1008 [18] = test: Downregulation of BECN1 level in African green monkey Vero E6 cells at 1 to 3 uM measured after 16 hrs by Western blotting analysis; format: functional, cell-based; details: Chlorocebus sabaeus, dose 1-3 µM; procedure, shortened: as §2
Vero C1008 [19] = test: Downregulation of SKP2 level in African green monkey Vero E6 cells at 0.3 to 10 uM measured after 16 hrs by Western blotting analysis; format: functional, cell-based; details: Chlorocebus sabaeus, dose 0.3-10 µM; procedure, shortened: as §2
[20] = Prodrug conversion in ICR mouse plasma assessed as AUClast of compound 5-chloro-4-fluoro-2-hydroxy-N-(4-(trifluoromethoxy)phenyl)benzamide at 30 mg/kg, po and 2.5 mg/kg, iv measured upto 24 hrs by LC-MS/MS analysis; format: ADME, organism-based; design: dose 30 mg/kg, time < 24 hrs, route po; details: in vivo
Procedure, shortened: (§3)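 Prodrugs were given to fasted ICR (CD-1) mice (N = 3) in DMSO/0.5% HMPC (5/95), at 30 mg/kg po or 2.5 mg/kg iv. Serum from femoral-vein blood taken 0.25–24 h was analysed by LC-MS/MS for the released parent compound, with mole correction applied to the parameters.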

[21] = Prodrug conversion in ICR mouse plasma assessed as oral bioavailability of compound 5-chloro-4-fluoro-2-hydroxy-N-(4-(trifluoromethoxy)phenyl)benzamide at 30 mg/kg measured upto 24 hrs by LC-MS/MS analysis; format: ADME, organism-based; details: in vivo; procedure, shortened: as §3
[22] = Prodrug conversion in ICR mouse plasma assessed as Observed AUC (0 to infinity) of compound 5-chloro-4-fluoro-2-hydroxy-N-(4-(trifluoromethoxy)phenyl)benzamide at 30 mg/kg, po and 2.5 mg/kg, iv measured upto 24 hrs by LC-MS/MS analysis; format: ADME, organism-based; design: time < 24 hrs, dose 30 mg/kg, route po; details: in vivo; procedure, shortened: as §3
[23] = Prodrug conversion in ICR mouse plasma assessed as half life of compound 5-chloro-4-fluoro-2-hydroxy-N-(4-(trifluoromethoxy)phenyl)benzamide at 30 mg/kg, po and 2.5 mg/kg, iv measured upto 24 hrs by LC-MS/MS analysis; format: ADME, organism-based; details: in vivo; procedure, shortened: as §3
[24] = Prodrug conversion in ICR mouse plasma assessed as Observed MRT (0 to infinity) of compound 5-chloro-4-fluoro-2-hydroxy-N-(4-(trifluoromethoxy)phenyl)benzamide at 30 mg/kg, po and 2.5 mg/kg, iv measured upto 24 hrs by LC-MS/MS analysis; format: ADME, organism-based; details: in vivo; procedure, shortened: as §3
[25] = Prodrug conversion in ICR mouse plasma assessed as Cmax of compound 5-chloro-4-fluoro-2-hydroxy-N-(4-(trifluoromethoxy)phenyl)benzamide at 30 mg/kg, po and 2.5 mg/kg, iv measured upto 24 hrs by LC-MS/MS analysis; format: ADME, organism-based; design: time < 24 hrs, dose 30 mg/kg, route po; details: in vivo; procedure, shortened: as §3
SARS-CoV-2 [26] = test: Antiviral activity against SARS-CoV-2 infected in African green monkey Vero E6 cells assessed as inhibition of viral replication at 5 uM incubated for 24 hrs by IFA assay relative to control; format: functional; details: Severe acute respiratory syndrome coronavirus 2, Vero C1008

O=C(Nc1ccc(C(F)(F)F)cc1)c1ccccc1O
inhibition at 1 µM (SARS-CoV-2 [1]): < 10%

O=C(Nc1ccc(C(F)(F)F)cc1)c1cc(Cl)ccc1O
inhibition at 1 µM (SARS-CoV-2 [1]): 95%
EC50 (SARS-CoV-2 [2]): 1310 nM

O=C(NCc1ccc(C(F)(F)F)cc1)c1cc(Cl)ccc1O
inhibition at 1 µM (SARS-CoV-2 [1]): 55%

COc1ccc(Cl)cc1C(=O)Nc1ccc(C(F)(F)F)cc1
inhibition at 1 µM (SARS-CoV-2 [1]): < 10%

O=C(Nc1ccc(SC(F)(F)F)cc1)c1cc(Cl)c(F)cc1O
selectivity ratio [3]: 1.63
CC50 (Vero C1008 [4]): 2630 nM
inhibition at 1 µM (SARS-CoV-2 [1]): 87%
EC50 (SARS-CoV-2 [2]): 1610 nM

O=S(=O)(Nc1ccc(C(F)(F)F)cc1)c1cc(Cl)ccc1O
inhibition at 1 µM (SARS-CoV-2 [1]): < 10%

C[C@H](N)C(=O)Oc1cc(F)c(Cl)cc1C(=O)Nc1ccc(OC(F)(F)F)cc1.Cl
MRT inf [5]: 5.02 h
AUC(0-inf) [6]: 6700 ng·h/mL
AUC(0-t) at 24 h [7]: 6670 ng·h/mL
Cmax [8]: 3360 ng/mL
half-life [9]: 2.92 h

O=C(Nc1ccc(C(F)(F)F)c(Cl)c1)c1cc(Cl)c(F)cc1O
selectivity ratio [3]: 1.69
CC50 (Vero C1008 [4]): 4520 nM
inhibition at 1 µM (SARS-CoV-2 [1]): 95%
EC50 (SARS-CoV-2 [2]): 2670 nM

O=C(Nc1ccc(OC(F)(F)F)cc1)c1cc(Cl)ccc1O
inhibition at 1 µM (SARS-CoV-2 [1]): 55%

Oc1ccc(Cl)cc1-c1nnc(-c2ccc(C(F)(F)F)cc2)o1
inhibition at 1 µM (SARS-CoV-2 [1]): < 10%

CS(=O)(=O)Nc1ccc(NC(=O)c2cc(Cl)ccc2O)c(Cl)c1
inhibition at 1 µM (SARS-CoV-2 [1]): < 10%

O=C(Nc1ccc(C(F)(F)F)cc1)c1cc(Cl)c(F)cc1O
AUClast [10]: 1563 ng·h/mL
MRT [11]: 5.45 h
Cmax [12]: 452 ng/mL
selectivity ratio [3]: 3.73
CC50 (Vero C1008 [4]): 3730 nM
inhibition at 1 µM (SARS-CoV-2 [1]): 95%
t1/2 [13]: 3.1 h
AUC [14]: 1573 ng·h/mL
EC50 (SARS-CoV-2 [2]): 1000 nM

O=C(Nc1ccc(C(F)(F)F)cc1Cl)c1cc(Cl)ccc1O
inhibition at 1 µM (SARS-CoV-2 [1]): 79%

O=C(Nc1ccc([N+](=O)[O-])cc1Cl)c1cc(Cl)ccc1O [NICLOSAMIDE]
AUClast [10]: 478 ng·h/mL
MRT [11]: 2.81 h
Cmax [12]: 428 ng/mL
Activity (Vero C1008 [15]): Active
CC50 (Vero C1008 [4]): 1960 nM
solubility [16]: 0.16 µg/mL
inhibition at 2.5 µM (SARS-CoV-2 [17]): 39%
t1/2 [13]: 1.99 h
AUC [14]: 522 ng·h/mL
Activity (Vero C1008 [18]): Active
Activity (Vero C1008 [19]): Active

Nc1ccc(NC(=O)c2cc(Cl)ccc2O)c(Cl)c1
inhibition at 1 µM (SARS-CoV-2 [1]): < 10%

Oc1ccc(Cl)cc1-c1nnc(-c2ccc(C(F)(F)F)cc2)[nH]1
inhibition at 1 µM (SARS-CoV-2 [1]): < 10%

O=C(Nc1ccc(C(F)(F)F)cc1)c1cc(F)ccc1O
selectivity ratio [3]: 0.98
CC50 (Vero C1008 [4]): 1610 nM
inhibition at 1 µM (SARS-CoV-2 [1]): 92%
EC50 (SARS-CoV-2 [2]): 1640 nM

N#Cc1ccc(Cl)cc1C(=O)Nc1ccc(C(F)(F)F)cc1
inhibition at 1 µM (SARS-CoV-2 [1]): < 10%

CC(C)C(=O)Oc1cc(F)c(Cl)cc1C(=O)Nc1ccc(OC(F)(F)F)cc1
AUClast [20]: 17393 ng·h/mL
F [21]: 39.75%
AUC [22]: 17551 ng·h/mL
t1/2 [23]: 3.03 h
solubility [16]: 0.53 µg/mL
MRT [24]: 5.52 h
Cmax [25]: 5175 ng/mL

O=C(Nc1ccc(C(F)(F)F)cc1)c1cc(Cl)cc([N+](=O)[O-])c1O
inhibition at 1 µM (SARS-CoV-2 [1]): 50%

O=C(Nc1ccc(C(F)(F)F)cc1)c1cc(Cl)cc(Cl)c1O
inhibition at 1 µM (SARS-CoV-2 [1]): < 10%

CCC(CC)COC(=O)[C@H](C)N[P@](=O)(OC[C@H]1O[C@@](C#N)(c2ccc3c(N)ncnn23)[C@H](O)[C@@H]1O)Oc1ccccc1
inhibition at 1 µM (SARS-CoV-2 [1]): < 10%
inhibition at 5 µM (SARS-CoV-2 [26]): 99%

CC(=O)Nc1ccc(NC(=O)c2cc(Cl)ccc2O)c(Cl)c1
inhibition at 1 µM (SARS-CoV-2 [1]): < 10%

O=C(Nc1ccc(C(F)(F)F)cc1)c1cc(Cl)cnc1O
inhibition at 1 µM (SARS-CoV-2 [1]): 50%

CC(=O)c1cc(Cl)cc(C(=O)Nc2ccc(C(F)(F)F)cc2)c1O
inhibition at 1 µM (SARS-CoV-2 [1]): 50%

O=C(NC(=O)c1cc(Cl)ccc1O)c1ccc(C(F)(F)F)cc1
inhibition at 1 µM (SARS-CoV-2 [1]): < 10%

CC(=O)Oc1cc(F)c(Cl)cc1C(=O)Nc1ccc(OC(F)(F)F)cc1
AUClast [20]: 16458 ng·h/mL
F [21]: 37.61%
AUC [22]: 16726 ng·h/mL
t1/2 [23]: 3.57 h
solubility [16]: 0.71 µg/mL
MRT [24]: 6.03 h
Cmax [25]: 4771 ng/mL

From ChEMBL document CHEMBL5360580 (Eur J Med Chem, 2023)
